Test results published in ChEMBL document CHEMBL4765373, “Design, synthesis and biological evaluation of rasagiline-clorgyline hybrids as novel dual inhibitors of monoamine oxidase-B and amyloid-β aggregation against Alzheimer's disease” (Eur J Med Chem, 2020).
pIC50: −log10 of the molar value. Calls of active or inactive are those of the source. No cut-off for these calls is given here.

Legend:
Homo sapiens [1] = species: Homo sapiens; assay: Inhibition of self-induced amyloid beta (1 to 42) (unknown origin) peptide aggregation assessed as reduction in number of amyloid beta aggregates by TEM analysis
[2] = Tmax in Sprague-Dawley rat at 10 mg/kg, po administered via gavage by LC-MS/MS analysis; format: ADME, organism-based; conditions: in vivo
Method in brief: (§1)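 Male SD rats (n=3, 220 ± 20 g) dosed 3 mg/kg i.v. or 10 mg/kg by oral gavage. Plasma proteins precipitated with two volumes of 0.5% formic acid/acetonitrile; supernatant quantified by LC-MS/MS.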

[3] = Oral bioavailability in Sprague-Dawley rat at 10 mg/kg administered via gavage by LC-MS/MS analysis; format: ADME, organism-based; conditions: in vivo; method in brief: as §1
MAO-A = target: T1, MAO-A (Homo sapiens, UniProt P21397); assay: Inhibition of recombinant human MAOA expressed in baculovirus infected BTI insect cells at 100 uM using p-tyramine as substrate measured after 15 mins by Amplex red reagent based fluorescence assay relative to control; conditions: probe p-tyramine
T1 sequence (P21397 whole entry): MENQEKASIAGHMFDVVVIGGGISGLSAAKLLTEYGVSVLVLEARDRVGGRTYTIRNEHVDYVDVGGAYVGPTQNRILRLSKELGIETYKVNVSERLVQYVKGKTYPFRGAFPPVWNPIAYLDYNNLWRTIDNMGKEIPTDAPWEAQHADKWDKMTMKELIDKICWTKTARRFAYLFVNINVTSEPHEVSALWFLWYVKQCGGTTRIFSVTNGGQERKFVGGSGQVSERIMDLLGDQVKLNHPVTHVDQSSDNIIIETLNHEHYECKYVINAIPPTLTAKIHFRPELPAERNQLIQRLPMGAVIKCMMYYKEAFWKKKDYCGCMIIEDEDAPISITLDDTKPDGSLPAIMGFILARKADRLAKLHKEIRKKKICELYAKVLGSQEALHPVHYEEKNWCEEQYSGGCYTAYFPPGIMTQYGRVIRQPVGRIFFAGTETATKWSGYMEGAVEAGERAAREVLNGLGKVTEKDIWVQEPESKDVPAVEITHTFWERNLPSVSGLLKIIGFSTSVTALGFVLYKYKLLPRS
Method in brief: (§2)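 Recombinant human MAO-A or MAO-B with p-tyramine substrate; H2O2 production detected by Amplex Red. Compounds diluted in DMSO/PBS (final DMSO <0.1%) and incubated with enzyme and substrate 15 min at 37 °C in the dark. Fluorescence read at ex/em 545/590 nm; mean ± SD of three independent experiments.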

[4] = Cmax in Sprague-Dawley rat at 3 mg/kg, iv by LC-MS/MS analysis; format: ADME, organism-based; design: route intravenous, dose 3 mg/kg; conditions: in vivo; method in brief: as §1
[5] = Cmax in Sprague-Dawley rat at 10 mg/kg, po administered via gavage by LC-MS/MS analysis; format: ADME, organism-based; design: route oral, dose 10 mg/kg; conditions: in vivo; method in brief: as §1
Homo sapiens [6] = species: Homo sapiens; assay: Selectivity index, ratio of IC50 for recombinant human MAOA expressed in baculovirus infected BTI insect cells to IC50 for recombinant human MAOB expressed in baculovirus infected BTI insect cells; method in brief: as §2
[7] = Half life in Sprague-Dawley rat at 10 mg/kg, po administered via gavage by LC-MS/MS analysis; format: ADME, organism-based; conditions: in vivo; method in brief: as §1
[8] = target: T2, Amine oxidase [flavin-containing] B (Homo sapiens, UniProt P27338); assay: Competitive inhibition of recombinant human MAOB expressed in baculovirus infected BTI insect cells at 2.5 to 10 nM using varying levels of p-tyramine as substrate by Lineweaver-Burk plot analysis; conditions: dose 2.5-10 nM
T2 sequence (P27338 whole entry): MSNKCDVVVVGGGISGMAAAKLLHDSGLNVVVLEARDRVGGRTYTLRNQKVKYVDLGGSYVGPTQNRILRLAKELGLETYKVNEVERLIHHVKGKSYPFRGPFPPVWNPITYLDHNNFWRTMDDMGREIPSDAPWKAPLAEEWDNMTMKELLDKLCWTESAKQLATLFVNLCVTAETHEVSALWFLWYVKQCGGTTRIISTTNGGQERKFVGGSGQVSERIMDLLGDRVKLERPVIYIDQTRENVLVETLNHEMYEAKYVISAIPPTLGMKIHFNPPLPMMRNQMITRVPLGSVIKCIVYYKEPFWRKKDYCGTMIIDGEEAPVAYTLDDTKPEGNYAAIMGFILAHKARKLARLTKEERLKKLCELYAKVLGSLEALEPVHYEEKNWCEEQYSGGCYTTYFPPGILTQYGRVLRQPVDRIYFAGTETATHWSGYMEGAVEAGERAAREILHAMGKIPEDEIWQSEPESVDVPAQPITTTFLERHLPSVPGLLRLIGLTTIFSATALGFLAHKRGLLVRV
Method in brief: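 Recombinant hMAO-B initial rates measured with and without inhibitor at 2.5, 5 and 10 nM. p-Tyramine substrate at 0.05, 0.1, 0.5, 1.0, 1.5 and 3.0 mM. H2O2 production read by Amplex Red fluorescence. Mechanism taken from overlaid Lineweaver–Burk reciprocal plots.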

[9] = Clearance in Sprague-Dawley rat at 3 mg/kg, iv by LC-MS/MS analysis; format: ADME, organism-based; conditions: in vivo; method in brief: as §1
[10] = AUC (0 to infinity) in Sprague-Dawley rat at 10 mg/kg, po administered via gavage by LC-MS/MS analysis; format: ADME, organism-based; design: route oral, time infinity, dose 10 mg/kg; conditions: in vivo; method in brief: as §1
SH-SY5Y [11] = assay: Cytotoxicity against human SH-SY5Y cells assessed as reduction in cell viability at 25 uM after 24 hrs by MTT assay; format: cell-based
Method in brief: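 SH-SY5Y cells grown in DMEM with FBS, penicillin/streptomycin, 5% CO2, 37 °C. Seeded at 10,000 cells/well and exposed to compound (6.25–100 µM) for 24 h at 37 °C. MTT added for 4 h, formazan dissolved in DMSO, absorbance read at 570 nm (reference 630 nm). Mean ± SD of three independent experiments.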

[12] = Half life in Sprague-Dawley rat at 3 mg/kg, iv by LC-MS/MS analysis; format: ADME, organism-based; conditions: in vivo; method in brief: as §1
in vitro = conditions: PAMPA, pH 7.4
SH-SY5Y [13] = assay: Neuroprotective activity against 6-OHDA-induced cell death in human SH-SY5Y cells assessed as increase in cell survival at 1.563 to 25 uM incubated for 24 hrs by MTT assay; format: functional, cell-based; conditions: dose 1.563-25 µM
Method in brief: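 SH-SY5Y cells co-incubated with 200 µM 6-OHDA and compound at 1.563, 3.125, 6.25, 12.5 or 25 µM for 24 h. Viability read by MTT assay against a 6-OHDA-only group. Means ± SEM of three independent experiments.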

[14] = AUC (0 to infinity) in Sprague-Dawley rat at 3 mg/kg, iv by LC-MS/MS analysis; format: ADME, organism-based; design: time infinity, route intravenous, dose 3 mg/kg; conditions: in vivo; method in brief: as §1
Homo sapiens [15] = species: Homo sapiens; assay: Inhibition of self-induced amyloid beta (1 to 42) (unknown origin) peptide aggregation at 25 uM measured after 48 hrs by thioflavin-T fluorescence assay relative to control
[16] = target: T2, Amine oxidase [flavin-containing] B; assay: biochemical; format: cell-based, BTI
[17] = target: T2, Amine oxidase [flavin-containing] B; assay: Inhibition of recombinant human MAOB expressed in baculovirus infected BTI insect cells at 100 uM using p-tyramine as substrate measured after 15 mins by Amplex red reagent based fluorescence assay relative to control; conditions: 0.25 h; method in brief: as §2

inhibition at 0.25 h, 100 µM (MAO-A)	Papp at 16 h (in vitro)	inhibition (Homo sapiens [15])	pIC50 [16]	Structure (SMILES)	Ratio IC50 (Homo sapiens [6])	other results
6.04%	10.2 ×10⁻⁶ cm/s	40.8%	8.40	C#CCN(C)CCCCCOc1ccc2c(c1)OCCC2=O	> 2.5 10^4No_unit	inhibition (Homo sapiens [1]): Active; Tmax [2]: 0.3 h; bioavailability [3]: 36.1%; Cmax [4]: 639 ng/mL; Cmax [5]: 142 ng/mL; half-life [7]: 1.33 h; inhibition (INH) [8]: Active; CL [9]: 55.5 mL/min/kg; AUC(0-inf) [10]: 268 ng·h/mL; Activity (SH-SY5Y [11]): Non-Toxic; half-life [12]: 1.02 h; Activity (SH-SY5Y [13]): Active; AUC [14]: 247.74 ng·h/mL
32.1%	9.21 ×10⁻⁶ cm/s	7.77%	4.94	C#CCN(C)CCCOc1ccc2c(c1)OCCC2=O	> 9	
		46.1%		COc1cc(/C=C/C(=O)CC(=O)/C=C/c2ccc(O)c(OC)c2)ccc1O		inhibition (Homo sapiens [1]): Active
28.6%	8.91 ×10⁻⁶ cm/s	0.34%	6.37	C#CCN(C)CCCCCCCCOc1ccc2c(c1)OCCC2=O	> 237	
39.5%	12.9 ×10⁻⁶ cm/s	5.74%	5.19	C#CCN(C)CCCCCOc1ccc(C(C)=O)cc1OC	> 15	
25%	8.58 ×10⁻⁶ cm/s	18.1%	6.88	C#CCN(C)CCCCCCOc1ccc2c(c1)CCCC2=O	> 751	
	12.4 ×10⁻⁶ cm/s			C[C@]12CC[C@@H]3c4ccc(O)cc4CC[C@H]3[C@@H]1CC[C@@H]2O [ESTRADIOL]		
37.4%	11.2 ×10⁻⁶ cm/s	0.99%	6.26	C#CCN(C)CCCCCCOc1ccc(C=O)c(OC)c1	> 181	
21.1%	12.5 ×10⁻⁶ cm/s	21.8%	5.94	C#CCN(C)CCCCOc1ccc(C(C)=O)cc1OC	> 87	
34.1%	8.54 ×10⁻⁶ cm/s	0.66%	6.93	C#CCN(C)CCCCCCOc1ccc2c(c1)OCCC2=O	> 855	
31%	10.9 ×10⁻⁶ cm/s	11.4%	7.02	C#CCN(C)CCCCCOc1ccc2c(c1)CCC2=O	> 1060	
29.4%	13.1 ×10⁻⁶ cm/s	0.86%		C#CCN(C)CCCCOc1ccc(C=O)c(OC)c1		inhibition at 100 µM [17]: 41.2%
28.6%	10.6 ×10⁻⁶ cm/s	6.18%	7.25	C#CCN(C)CCCCOc1ccc(C(C)=O)cc1	> 1770	
11.7%	8.3 ×10⁻⁶ cm/s	9.76%	7.28	C#CCN(C)CCCCCCOc1ccc2c(c1)OCC2=O	> 1930	
26.1%	10.6 ×10⁻⁶ cm/s	10.3%	7.33	C#CCN(C)CCCCCOc1ccc2c(c1)CCCC2=O	> 2160	
30.9%	8.7 ×10⁻⁶ cm/s	13.4%	7.14	C#CCN(C)CCCCOc1ccc2c(c1)CCCC2=O	> 1380	
4.42%	12.8 ×10⁻⁶ cm/s	0.68%	6.89	C#CCN(C)CCCCCCOc1ccc2c(c1)CCC2=O	> 777	
7.93%	9.61 ×10⁻⁶ cm/s	31.3%	6.44	C#CCN(C)CCCCOc1ccc2c(c1)CCC2=O	> 273	
32.3%	10.5 ×10⁻⁶ cm/s	22.2%	7.00	C#CCN(C)CCCCCOc1cccc(OC)c1	> 991	
47.9%				C#CCN[C@@H]1CCc2ccccc21 [RASAGILINE]		Activity (SH-SY5Y [13]): Active
22.8%	13.7 ×10⁻⁶ cm/s	43.9%	7.23	C#CCN(C)CCCCOc1ccc2c(c1)OCCC2=O	> 1700	
37.3%	8.69 ×10⁻⁶ cm/s	12.7%	7.69	C#CCN(C)CCCCCCOc1ccc(C(C)=O)cc1	> 4900	
27.1%	14 ×10⁻⁶ cm/s	0.82%	5.24	C#CCN(C)CCCCCOc1ccc(C=O)c(OC)c1	> 17	

Structure (SMILES)	inhibition at 0.25 h, 100 µM (MAO-A)	Papp at 16 h (in vitro)	inhibition (Homo sapiens [15])	pIC50 [16]	Ratio IC50 (Homo sapiens [6])	other results
CN(C)CCCN1c2ccccc2Sc2ccc(Cl)cc21 [CHLORPROMAZINE]		7.12 ×10⁻⁶ cm/s				
